# STEP block = inhibitors of human striatal-enriched phosphatase STEP; recombinant STEP, OMFP fluorogenic substrate, fluorescence; inhibition, % at 20 µM; 360,000 compounds, 0.25% hits; P54829;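 active = inhibition at 20 µM, scaled per plate between control wells, above about 37%, limit read from the data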
#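 Measure: Control-normalized % inhibition with plate pattern correction | Test system: STEP phosphatase, cell-free reaction | Medium: pH 6.0 Bis-Tris with DTT and Tween 20 | Technique: Fluorescence, 480/540 nm | Times: Reaction 20 min, ambient temperature | Doses: Single compound dose of 20 µM, 1% DMSO final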
# PP5 inh = blocks human protein phosphatase 5 activity. P53041. purified PP5c, OMFP substrate fluorescence. inhibition, % at 6.7 µM. 320,000 compounds, 0.18% hits. AID 1987;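 active = inhibition above the campaign's mean inhibition across all tested compounds plus 3 SD, cut at about 9.5% in these data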
# Target sequence (P53041 whole entry, looked up): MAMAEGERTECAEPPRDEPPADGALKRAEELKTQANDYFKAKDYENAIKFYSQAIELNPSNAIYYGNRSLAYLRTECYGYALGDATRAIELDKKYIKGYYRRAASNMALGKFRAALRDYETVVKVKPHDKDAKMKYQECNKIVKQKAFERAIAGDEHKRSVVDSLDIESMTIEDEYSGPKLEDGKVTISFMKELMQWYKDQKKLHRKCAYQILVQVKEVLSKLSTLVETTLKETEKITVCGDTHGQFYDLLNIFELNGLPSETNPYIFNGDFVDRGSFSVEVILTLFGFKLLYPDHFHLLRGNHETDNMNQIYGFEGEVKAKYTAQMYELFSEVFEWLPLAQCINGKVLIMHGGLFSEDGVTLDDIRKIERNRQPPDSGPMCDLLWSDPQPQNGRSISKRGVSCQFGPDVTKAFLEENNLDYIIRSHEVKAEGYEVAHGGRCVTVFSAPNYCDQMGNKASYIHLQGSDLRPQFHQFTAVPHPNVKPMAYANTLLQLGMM
# Scp1 inh = Scp-1 (human) phosphatase inhibition. inhibition, % at 20 µM. 340,000 compounds, 0.88% hits. Q9GZU7. Recombinant Scp1, phosphopeptide, malachite green phosphate absorbance;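 active = inhibition above about 50% at 20 µM, limit read from the data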
#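 Incubation: 45 min enzyme reaction at room temperature / System: truncated SCP-1 phosphatase (76-261aa) / Reagent: Phospho 17-mer peptide substrate / Buffer or medium: Acidic Tris acetate buffer with magnesium and detergent / Signal: absorbance at 630 nm / Doses: one concentration, 20 µM, with 1.0% DMSO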
# PP1 counter = counter-screen for PP5 inhibitors: inhibitors of human PP1-alpha; 320,000 compounds, 0.9% hits; purified PP1alpha, OMFP fluorescence; P62136; AID 2235; inhibition, % at 6.7 µM;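 active = inhibition above the mean inhibition of all tested compounds plus 3 SD, computed separately for each screening campaign, cut at about 15% in these data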
# LMPTP inh = LMPTP (human) inhibition | recombinant LMPTP-A, OMFP fluorogenic substrate, fluorescence intensity | inhibition, % at 20 µM | 360,000 compounds, 0.22% hits | AID 651560;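 active = compounds that cut the enzyme signal by at least half of the control window in the single-dose screen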
# Target sequence (P24666 whole entry, looked up): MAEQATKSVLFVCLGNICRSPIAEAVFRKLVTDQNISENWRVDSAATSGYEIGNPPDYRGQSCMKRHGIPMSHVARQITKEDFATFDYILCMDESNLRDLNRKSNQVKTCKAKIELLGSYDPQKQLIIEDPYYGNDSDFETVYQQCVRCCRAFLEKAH
#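 test system = LMPTP-A | amount = 0.625 nM LMPTP-A final | reagent = fluorogenic phosphatase substrate OMFP at 400 µM final | incubation = 50 min at room temperature | benchmarks = no-enzyme low control, uninhibited high control | medium = Bis-Tris pH 6.0, DTT, detergent | signal = fluorescence intensity of OMFP turnover product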
# Scp-1 conf = confirmation of human Scp-1 phosphatase inhibitors | recombinant SCP-1 catalytic domain, phosphate release, malachite green absorbance | AID 540281 | 2,500 compounds, 61% hits | inhibition, % at 20 µM | shares compounds with Scp1 inh
# Scp-1 MG ctr = counter-screen for Scp-1 inhibitors: colorimetric interference. 2,500 tested, under 10 active. AID 540313. shares compounds with Scp1 inh. apparent inhibition (interference), % at 20 µM. Colorimetric interference counterscreen, malachite green absorbance 630 nm;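 note: compounds added after enzyme reaction finished so only phosphate colour detection is probed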
# Scp1 DSF = binds human Scp-1, shifting its melting temperature; 1,500 compounds, 25% hits; shares compounds with Scp1 inh; thermal shift relative to vanadate control, % at 40 µM; AID 540329; Recombinant SCP1, Sypro Orange thermal shift Tm;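 active = substances whose mean melting-temperature shift, as a percentage of the reference inhibitor's shift, reaches about 5.3%, limit read from the data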
# A number is an active result; – = inactive; · = not tested or not shown. Most compounds without a hit are left out; they make up all but 1.9% or so of the library.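 Rule for the calls, unless noted: active = inhibition of at least 30% at 20 µM; inactive = the rest.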
SMILES,STEP block,PP5 inh,Scp1 inh,PP1 counter,LMPTP inh,Scp-1 conf,Scp-1 MG ctr,others
COc1ccccc1-n1c(SCC(=O)N2CCCCC2)nc2cccnc21,–,–,95.4,–,–,–,–,
CN(Cc1ccccc1)C(=O)c1ncn(C)c1C(=O)N(C)Cc1ccccc1,–,–,93.4,–,–,84.6,–,Scp1 DSF=–
COC(=O)c1c(C(=O)OC)c2cc(C)ccn2c1Cl,–,–,–,–,–,·,·,
CCC(=O)C1CCCN(C(=O)c2ccc(OC3CCN(C(=O)c4cccnc4)CC3)cc2)C1 (stereo not drawn),–,–,–,–,–,·,·,
Cc1ccc(N2CC(C(=O)N3CCOCC3)CC2=O)cc1C (stereo not drawn),–,–,–,–,–,·,·,
O=C(CN1C(=O)NC2(CCCCC2)C1=O)Nc1nc2c(F)cc(F)cc2s1,–,–,–,–,–,–,–,
CCc1[nH]nc(C(=O)N2CCCC(Nc3ccc(C(C)C)cc3)C2)c1C (stereo not drawn),–,–,–,–,–,·,·,
Cc1c(C(=O)O)sc2nc3n(c(=O)c12)CCC3,–,–,63.5,–,–,54.7,–,Scp1 DSF=–
O=C(CNC(=O)c1cccc(OC(F)F)c1)OCc1cc(=O)n2cc(Br)ccc2n1,–,–,61,–,–,58,–,Scp1 DSF=–
O=C(COc1cccnc1[N+](=O)[O-])Nc1ncc(Cl)cc1Cl,–,–,62.2,–,–,62.6,–,Scp1 DSF=10.0
CCOC(=O)C1Cn2c(nc3c(c2=O)C2(CCCC2)Cc2ccccc2-3)S1 (stereo not drawn),–,–,–,–,–,·,·,
O=C(/C=C/c1ccco1)Nc1cc(Cl)ccc1C(=O)O,–,–,–,–,–,·,·,
Cc1ccc(NC(=O)CSc2n[nH]c(-c3ccco3)n2)c(C)c1,–,–,–,–,–,·,·,
O=C1CC(c2ccc(S(=O)(=O)Nc3cc(C(F)(F)F)cc(C(F)(F)F)c3)cc2)CN1 (stereo not drawn),–,–,–,–,–,–,–,
CCOC(=O)/C=C1\CN(Cc2cc(OC)c(OC)c(OC)c2)S(=O)(=O)c2ccc(C(F)(F)F)cc21,–,–,87.9,–,–,57.4,–,Scp1 DSF=–
CCOc1ccccc1NC(=O)C(NCC1(N2CCCCC2)CCCCC1)c1ccccc1 (stereo not drawn),–,–,65.2,–,–,–,–,
Cc1ccccc1-n1nc2c(c1NC(=O)COc1ccc(Cl)cc1)CS(=O)C2 (stereo not drawn),–,–,–,–,–,·,·,
O=C(O)C1(S(=O)(=O)CCC(F)=C(F)F)CC1,–,–,98.0,–,–,–,–,
CCCC(=O)NC(c1ccccc1)c1ccc2cccnc2c1O (stereo not drawn),–,–,–,–,–,·,·,
COc1ccc(CCn2c(C)nc3c(c(=O)c4ccccc4n3C)c2=O)cc1,–,–,–,–,–,·,·,
Cc1ccc(-c2cc(C(=O)N/N=C/c3ccccc3O)n[nH]2)o1,–,–,–,–,–,·,·,
O=C(N/N=C/c1ccncc1)c1ccc2c(c1)OCO2,–,–,–,–,–,·,·,
COc1cc(/C=C/C(=O)OCC(=O)N2CC(=O)Nc3ccccc32)ccc1O,–,–,–,–,–,·,·,
O=C(Nc1ccc(NC(=O)C2CC2)nc1)c1ccccc1F,–,–,–,–,–,·,·,
O=C(N/N=C\C=C\c1ccco1)c1cc(-c2ccc3ccccc3c2)n[nH]1,–,–,70,–,–,42,–,Scp1 DSF=13
SMILES,STEP block,PP5 inh,Scp1 inh,PP1 counter,LMPTP inh,Scp-1 conf,Scp-1 MG ctr,others
CCOc1ccccc1OCCCC(=O)NNC(=O)c1ccc(F)cc1,–,·,58.7,·,–,–,–,
COc1cc(C(=O)N/N=C/c2sc(=O)n(-c3ccccc3)c2Cl)cc(OC)c1OC,–,–,50.4,–,–,–,–,
Cc1ccc(NC2CCCN(C(=O)CCc3scnc3C)C2)cc1C (stereo not drawn),–,–,55.0,–,–,–,–,
Cc1ccc(CNC(=O)CCS(=O)(=O)c2ccc(Br)cc2)cc1,–,·,84,·,–,76,–,Scp1 DSF=–
Cc1cccc(N2CCN(C(=O)c3ccc(S(=O)(=O)N(C)c4ccccc4)cc3)CC2)c1C,–,·,98.5,·,–,74.8,–,Scp1 DSF=–
COc1ccc2cc(C(=O)Nc3ccc(S(N)(=O)=O)cc3)sc(=O)c2c1OC,–,–,72.5,–,–,38.1,–,Scp1 DSF=–
Cn1c(SCc2ccc(Cl)cc2Cl)nc(C(F)(F)F)cc1=O,–,–,–,–,–,·,·,
Cc1c(Cl)c(=O)oc2cc(OCC(=O)N3CCCC(C)C3)ccc12 (stereo not drawn),–,·,–,·,–,·,·,
CC(C)CCNC(=O)NC(=O)COC(=O)C1CCN(S(=O)(=O)c2ccccc2F)CC1,–,–,–,–,–,·,·,
CN(Cc1ccccc1)C(=O)c1ncn(Cc2ccccc2)c1C(=O)N(C)Cc1ccccc1,–,–,–,–,–,·,·,
CC1Sc2ccc(S(=O)(=O)CCC(=O)Nc3ccccn3)cc2NC1=O (stereo not drawn),–,–,–,–,–,·,·,
O=C(COC(=O)c1c2c(nc3ccccc13)/C(=C/c1cccc([N+](=O)[O-])c1)CCC2)NC1CCS(=O)(=O)C1 (stereo not drawn),–,–,–,–,–,·,·,
COc1ccc(N=C2NC(=O)/C(=C\c3ccco3)S2)cc1,–,–,89,–,–,52,–,Scp1 DSF=–
Nc1[nH]nc2nc(-c3ccccc3)[nH]c(=O)c12,–,–,–,–,–,·,·,
O=c1oc2ccccc2c2c1ccc1ccccc12,–,·,79.6,·,–,–,–,
C[C@H](CO)N1C[C@H](C)[C@@H](CN(C)Cc2ccc(Cl)c(Cl)c2)Oc2c(NC(=O)c3ccncc3)cccc2C1=O,–,·,54.4,·,–,–,–,
COc1ccc(C2=CCCC2)c(OC)c1,–,·,–,·,–,·,·,
Cc1ccc(NC(=O)CSc2ccccc2NC(=O)c2ccccc2Cl)cc1Cl,–,–,89.7,–,–,63.2,–,Scp1 DSF=–
CC(=O)Nc1ccc(C)cc1NC(C)=O,–,–,–,–,–,·,·,
CC1CC(C)CN(C(=O)c2ccc3c(c2NCCO)C(=O)c2ccccc2C3=O)C1 (stereo not drawn),–,–,–,–,–,·,·,
COC(=O)c1c(NC(=O)Cc2ccccc2)sc2c1CCN(C(C)C)C2,–,–,–,–,–,·,·,
Cc1noc(NS(=O)(=O)c2ccc(N/C=C\C(=O)c3ccc(Br)cc3)cc2)c1C,–,–,–,–,–,·,·,
COc1ccc(Nc2nc(OC)nc(OC)n2)cc1,–,–,–,–,–,·,·,
CC(=O)c1sc(NC(=O)C2CC(=O)N(Cc3ccccc3)C2)nc1-c1ccccc1 (stereo not drawn),–,–,–,–,–,–,–,
CC(=O)Nc1nc2c(ccc3ccccc32)s1,–,–,72.2,–,–,–,–,
